From ChEMBL document CHEMBL4392865, “Indole Diterpenoids from an Endophytic Penicillium sp” (J Nat Prod, 2019)

Key:
HEK293 = test: Cytotoxicity against HEK293 cells assessed as reduction in cell viability incubated for 72 hrs by MTT assay; type: cell-based; conditions: Homo sapiens, HEK293, 72 h
A2780 = test: Cytotoxicity against human A2780 cells assessed as reduction in cell viability incubated for 72 hrs by MTT assay; type: functional, cell-based
J82 = test: Cytotoxicity against human J82 cells assessed as reduction in cell viability incubated for 72 hrs by high content analysis based fluorescent live/dead assay; type: functional
Outline: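 J82 bladder cancer cells were analysed by fluorescent live/dead staining. An imaging system gave direct counts of live and dead cells, and IC50 values were derived from these counts.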

L5178Y = test: Cytotoxicity against mouse L5178Y cells assessed as reduction in cell viability incubated for 72 hrs by MTT assay; type: functional, cell-based
Outline: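 Murine L5178Y lymphoma cells were the cells tested, with kahalalide F run in parallel as the positive control. The read-out was IC50.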

[1] = Selectivity index, ratio of IC50 for HEK293 cells to IC50 for human A2780 cells; type: toxicity; conditions: HEK293 cells versus A2780 cells, read-out: Ratio IC50
Outline: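 Selectivity index is the IC50 against HEK-293 cells divided by the IC50 against A2780 ovarian cancer cells, each from this paper's cytotoxicity testing.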

[2] = Homo sapiens, A2780, 72 h, read-out: IC50
[3] = Homo sapiens, J82, 72 h, read-out: IC50
[4] = Mus musculus, L5178Y, 72 h, read-out: IC50

SMILES	IC50 (HEK293)	IC50 (A2780; [2])	IC50 (J82; [3])	IC50 (L5178Y; [4])	selectivity ratio [1]	IC50 (L5178Y; l5178y)	IC50 (A2780; a2780)	IC50 (J82; j82)
CC1(C)CC2=C(Cc3cc4c5c([nH]c4cc32)[C@@]2(C)[C@@H](CC[C@@]3(O)C4=CC(=O)[C@@H](C(C)(C)O)OC4=CC[C@@]32C)C5)C(C)(C)O1	37.4 µM	7.8 µM	31.7 µM	8.1 µM	4.8			
CC1(C)O[C@@]23CC[C@@]4(C)C(=CC[C@H]5Cc6c([nH]c7ccccc67)[C@@]54C)C2=CC(=O)[C@@H]1O3	21.7 µM	12.2 µM	42.1 µM	5.3 µM	1.8			
CO[C@]12CC[C@@]3(C)[C@@](O)(CC[C@H]4Cc5c([nH]c6cc7c(cc56)CC5=C7CC(C)(C)OC5(C)C)[C@@]43C)C1=CC(=O)[C@@H](C(C)(C)O)O2		32.2 µM	96.7 µM			Not Active		
CO[C@]12CC[C@@]3(C)[C@@](O)(CC[C@H]4Cc5c([nH]c6ccccc56)[C@@]43C)C1=CC(=O)[C@@H](C(C)(C)O)O2		12.2 µM	55.3 µM			Not Active		
CC(C)(O)[C@H]1O[C@@]2(O)CC[C@@]3(C)[C@@H](CC[C@H]4Cc5c([nH]c6ccccc56)[C@@]43C)C2=CC1=O	39.8 µM			6.2 µM			Not Active	
CC(C)(O)[C@H]1O[C@H]2CC[C@@]3(C)[C@@H](CC[C@H]4Cc5c([nH]c6ccccc56)[C@@]43C)C2=CC1=O [DEHYDROXYPAXILLINE]		17.1 µM				Not Active		
CC(C)(O)[C@H]1O[C@H]2CC[C@@]3(C)[C@@H](CC[C@H]4Cc5c([nH]c6ccccc56)[C@@]43C)C2=C[C@H]1O		28.5 µM				Not Active		
CC1(C)O[C@@]23CC[C@]4(C)c5cc6[nH]c7ccccc7c6cc5CC[C@H]4C2=CC(=O)[C@@H]1O3	28.5 µM	8.7 µM	40.6 µM	3.6 µM	3.3			
CC1(C)CC2=C(Cc3cc4c(cc32)NC(=O)[C@@]2(C)[C@@H](CC[C@@]3(O)C5=CC(=O)[C@@H](C(C)(C)O)O[C@H]5CC[C@@]32C)CC4=O)C(C)(C)O1	28.3 µM	11.9 µM	29.4 µM	7.6 µM	2.4			
CC(C)=CCc1ccc2[nH]c3c(c2c1)C[C@@H]1CC[C@@]2(O)C4=CC(=O)[C@@H](C(C)(C)O)O[C@H]4CC[C@]2(C)[C@@]31C				12.9 µM			Not Active	
CC(C)=CCc1ccc2[nH]c3c(c2c1)C[C@@H]1CC[C@@]2(O)C4=CC(=O)[C@@H]5O[C@@]4(CC[C@]2(C)[C@@]31C)OC5(C)C		19.8 µM				Not Active		
CC(C)=CCC[C@]1(C)[C@@H](O)CC[C@@]2(C)[C@H]1CC[C@H]1Cc3c([nH]c4ccccc34)[C@@]12C [EMINDOLE SB]	44.6 µM	8.2 µM		18.3 µM	5.4			
CO[C@]12CC[C@@]3(C)[C@@](O)(CC[C@H]4CC(=O)c5cc6c(cc5NC(=O)[C@@]43C)C3=C(C6)C(C)(C)OC(C)(C)C3)C1=CC(=O)[C@@H](C(C)(C)O)O2		19.4 µM	73 µM			Not Active		
CC(C)(O)[C@H]1O[C@@]2(O)CC[C@@]3(C)C(=CC[C@H]4Cc5c([nH]c6ccccc56)[C@@]43C)C2=CC1=O	27.9 µM			5.3 µM			Not Active	
CC1(C)CC2=C(Cc3cc4c5c([nH]c4cc32)[C@@]2(C)[C@@H](CC[C@@]3(O)C4=CC(=O)[C@@H](C(C)(C)O)O[C@H]4CC[C@@]32C)C5)C(C)(C)O1		12.8 µM		10.9 µM				
CC(C)(O)[C@@H]1CC[C@]2(C)[C@H](CC[C@@]3(C)[C@H]2CC[C@H]2Cc4c([nH]c5ccccc45)[C@@]23C)O1 [PASPALINE]	43 µM	5.3 µM			8.1	Not Active		
CC1(C)CC2=C(Cc3cc(C(=O)C[C@@H]4CC[C@@]5(O)C6=CC(=O)[C@@H](C(C)(C)O)O[C@H]6CC[C@]5(C)[C@@]4(C)C(=O)O)c(N)cc32)C(C)(C)O1		51.5 µM				Not Active		Not Active
